A selection: hits, their analogues and other compounds. The true share with any hit is near 2.2%.
PHOSPHO1 block – PHOSPHO1 (human) inhibition | inhibition, % at 13.3 µM | recombinant PHOSPHO1, absorbance phosphatase assay | hit rate 1.1% among 290,000 | Q8TCT1 | AID 1565; in the data active = inhibition above about 60%
Target sequence (Q8TCT1 whole entry, looked up): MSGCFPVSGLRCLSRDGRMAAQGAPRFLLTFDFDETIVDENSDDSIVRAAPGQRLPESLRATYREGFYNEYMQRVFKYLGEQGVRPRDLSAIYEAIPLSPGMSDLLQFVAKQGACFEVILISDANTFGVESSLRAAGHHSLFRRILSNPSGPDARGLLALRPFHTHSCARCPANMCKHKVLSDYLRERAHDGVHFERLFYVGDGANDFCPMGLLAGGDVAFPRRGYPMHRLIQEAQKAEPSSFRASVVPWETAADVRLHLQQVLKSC
IMP-1 inhibitor – inhibitors of Pseudomonas aeruginosa IMP-1 metallo-beta-lactamase; purified IMP-1, nitrocefin hydrolysis, epi-absorbance fluorescence; inhibition, % at 5.6 µM; hit rate 0.45% among 290,000;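 active = inhibition above the mean plus 3 SD of all compounds in the same screening run, cut at about 4.5% in these data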;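 note: 0% = IMP-1 with DMSO and 100% = DMSO wells lacking enzyme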
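system = purified recombinant IMP-1 beta-lactamase | amount = 0.2 nM IMP-1, as dispensed | medium = HEPES buffer pH 7.1 with ZnSO4 and Brij 35 | times = 25 °C, 15 min preincubation, 25 min reaction | detection = plate fluorescence quenching by hydrolysis product, ex 480/em 530 nm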
CR mimetic SO – lowers age-related superoxide in aged yeast cells; S. cerevisiae aged cells, superoxide DHE fluorescence; stronger effect = lower value; hit rate 0.18% among 330,000; superoxide response (% of plate mean), % at 10 µM;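 active = superoxide response under a set limit, about three screen SD below normal, cut at about 65% in these data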;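 note: yeast aged for seven days with compound at 30 °C before DHE staining; 100% = average MFI of all compound-treated wells on the plate with controls excluded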
VIM-2 inhibitor – inhibitors of Pseudomonas aeruginosa VIM-2 metallo-beta-lactamase. hit rate 0.89% among 290,000. inhibition, % at 5.6 µM. AID 1527. purified VIM-2, nitrocefin hydrolysis, epi-absorbance fluorescence;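 active = inhibition above the mean of all tested compounds plus 3 SD, cutoff set per screening run, cut at about 7.5% in these data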;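 note: red hydrolysis product quenches plate fluorescence so inhibitors raise well fluorescence; 0% = enzyme with DMSO and 100% = DMSO without enzyme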
PvdQ inh – blocks Pseudomonas aeruginosa PvdQ acylase activity; purified PvdQ acylase, fluorescence plate reader; inhibition, % at 10 µM; hit rate 0.063% among 340,000; in the data active = inhibition above about 30%, passing the limit was not always enough;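 note: 0% = vehicle neutral wells and 100% = reference inhibitor wells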
The depositor's hits bear a star.

Results for O=C(CN1C(=O)/C(=C/c2ccccc2Cl)SC1=S)NC1C=CS(=O)(=O)C1 (stereo not drawn) ?
PHOSPHO1 block: 75.4*; IMP-1 inhibitor: 12.0*; CR mimetic SO: 97.2; VIM-2 inhibitor: -3.0; PvdQ inh: -12.8

What do the screens show for `CC(=O)Nc1ccc(S(=O)(=O)NC2=C(N3CCN(Cc4ccccc4)CC3)C(=O)c3ccccc3C2=O)cc1`?
PHOSPHO1 block: 64.4*; IMP-1 inhibitor: -5.3; CR mimetic SO: 158.6; VIM-2 inhibitor: -1.8; PvdQ inh: -11.1

What do the screens show for `CCC(=O)Nc1cc(NC(=O)CSc2ncc(-c3ccc(F)cc3)n2Cc2ccco2)ccc1C`?
PHOSPHO1 block: 71.5*; IMP-1 inhibitor: -3.1; CR mimetic SO: 102.2; VIM-2 inhibitor: -2.8; PvdQ inh: -5.0

How did COc1ccc(C2=Nn3c(nnc3-c3ccco3)SC2)cc1 do in these assays?
PHOSPHO1 block: 35.2; IMP-1 inhibitor: -3.1; CR mimetic SO: 106.6; VIM-2 inhibitor: 9.8*; PvdQ inh: 8.5

Results for O=C(N/N=C/c1ccncc1)c1sc2ccccc2c1Cl ?
PHOSPHO1 block: 22.3; IMP-1 inhibitor: -2.4; CR mimetic SO: 99.8; VIM-2 inhibitor: 8.9*; PvdQ inh: -9.5

Results for CCOC(=O)c1c(C)cc(C)n2c1nc1ccccc12 ?
PHOSPHO1 block: 29.2; IMP-1 inhibitor: -4.4; CR mimetic SO: 96.3; VIM-2 inhibitor: 10.8*; PvdQ inh: 3.1

What do the screens show for `Cc1ccc(CCNC(=O)C2CCN(S(=O)(=O)c3cccc4nsnc34)CC2)cc1`?
PHOSPHO1 block: -4.2; IMP-1 inhibitor: 4.9*; CR mimetic SO: 88.5; VIM-2 inhibitor: -1.8; PvdQ inh: -11.8

How did OCCSc1nc(-c2cccnc2)nc2ccccc12 do in these assays?
PHOSPHO1 block: 20.1; IMP-1 inhibitor: -2.3; CR mimetic SO: 102.7; VIM-2 inhibitor: 7.7*; PvdQ inh: 1.3

How did CCC(C(=O)Nc1ccc([N+](=O)[O-])cn1)c1ccccc1 (stereo not drawn) do in these assays?
IMP-1 inhibitor: -1.5; CR mimetic SO: 97.1; VIM-2 inhibitor: -2.0; PvdQ inh: 1.0

What do the screens show for `CN(C)c1ccc(NC(=O)CSc2nc(N)c(C(=O)Nc3ccc(N(C)C)cc3)s2)cc1`?
PHOSPHO1 block: 1.6; IMP-1 inhibitor: -1.4; CR mimetic SO: 109.7; VIM-2 inhibitor: -3.5; PvdQ inh: 4.7

Results for O=C1CN(C(=O)CSc2nc(-c3ccc(Cl)cc3)cs2)c2ccccc2N1 ?
PHOSPHO1 block: -2.6; IMP-1 inhibitor: -4.0; CR mimetic SO: 88.0; VIM-2 inhibitor: -1.5; PvdQ inh: -22.3

What do the screens show for `S=C(Nc1ccc(N2CCOCC2)cc1)Nc1ccc2nc(-c3ccco3)c(-c3ccco3)nc2c1`?
PHOSPHO1 block: 92.4*; IMP-1 inhibitor: 4.2; CR mimetic SO: 112.3; VIM-2 inhibitor: 1.4; PvdQ inh: 13.2

Results for O=[N+]([O-])c1ccc(COc2cccnc2)cc1 ?
PHOSPHO1 block: -15.1; IMP-1 inhibitor: -2.1; CR mimetic SO: 89.3; VIM-2 inhibitor: -1.2; PvdQ inh: -3.5

How did Cc1ccc(NC(=S)NNC(=O)Cn2nc(C(F)F)cc2C(F)F)cc1 do in these assays?
PHOSPHO1 block: -2.7; IMP-1 inhibitor: -3.3; CR mimetic SO: 83.8; VIM-2 inhibitor: -5.2; PvdQ inh: -6.9

What do the screens show for `Cc1ccc(O)c(N=Cc2cc(Cc3ccccc3)cc([N+](=O)[O-])c2O)c1`?
PHOSPHO1 block: 48.4; IMP-1 inhibitor: 11.4*; VIM-2 inhibitor: -2.1; PvdQ inh: -15.8

Results for Cc1ccc2nc(C)cc(Nc3ccc4c(c3)OCCO4)c2c1 ?
PHOSPHO1 block: -13.9; IMP-1 inhibitor: -2.4; CR mimetic SO: 96.8; VIM-2 inhibitor: 10.8*; PvdQ inh: 12.1

How did CN1/C(=C\C(=O)CSc2nnc(NCc3ccccc3)s2)C(C)(C)c2ccccc21 do in these assays?
PHOSPHO1 block: 0.3; IMP-1 inhibitor: -2.4; CR mimetic SO: 100.3; VIM-2 inhibitor: -4.3; PvdQ inh: -14.5

Results for Cn1cccc1Cc1nnc(SCC(=O)N2CCN(c3ccccc3)CC2)n1-c1ccc(F)cc1 ?
PHOSPHO1 block: 69.6*; IMP-1 inhibitor: -7.3; CR mimetic SO: 98.5; VIM-2 inhibitor: -5.8; PvdQ inh: inconclusive

What do the screens show for `Cc1cc(C)c2cc(C(c3nnnn3C3CCCC3)N3CCOCC3)c(=O)[nH]c2c1` (stereo not drawn)?
PHOSPHO1 block: 102.7*; IMP-1 inhibitor: -1.0; CR mimetic SO: 104.4; VIM-2 inhibitor: -2.5; PvdQ inh: -9.0

How did Cc1cc(C)c2ccc(C(=O)O)nc2c1O do in these assays?
PHOSPHO1 block: 15.7; IMP-1 inhibitor: -3.0; CR mimetic SO: 101.0; VIM-2 inhibitor: 9.7*; PvdQ inh: -6.3

What do the screens show for `N=c1c(C(=O)NCC2CCCO2)cc2c(=O)n3ccccc3nc2n1Cc1ccc(Cl)cc1` (stereo not drawn)?
PHOSPHO1 block: -30.1; IMP-1 inhibitor: 3.3; CR mimetic SO: 89.5; VIM-2 inhibitor: 9.9*; PvdQ inh: -9.4

Results for O=[N+]([O-])c1cc2c(cc1/C=N/n1c(-c3ccccc3)n[nH]c1=S)OCO2 ?
PHOSPHO1 block: 106.0*; IMP-1 inhibitor: -3.1; CR mimetic SO: 90.7; VIM-2 inhibitor: -5.9; PvdQ inh: -2.3

What do the screens show for `Clc1ccc(-c2ccc(-c3nn4c(-c5ccco5)nnc4s3)o2)cc1`?
IMP-1 inhibitor: -4.8; CR mimetic SO: 148.0; VIM-2 inhibitor: -2.9; PvdQ inh: 0.1

What do the screens show for `COc1cc2sc3cc(NCC[C@@H]4CCCN4C)ccc3c(=O)c2cc1OC`?
CR mimetic SO: 97.2; PvdQ inh: 10.7

Results for CN1CCN(C(=O)CCCN2C(=O)/C(=C/c3ccc(Cl)cc3)SC2=S)CC1 ?
CR mimetic SO: 102.6; PvdQ inh: -11.9

How did COC(=O)C1=C(C)NC(C)=C(C(=O)OC)C1C(=O)OCC(=O)N1CCCCC1C (stereo not drawn) do in these assays?
PvdQ inh: 20.2

Results for CCOC(=O)C1(Cc2ccccc2)CCCN(Cc2ccncc2)C1 (stereo not drawn) ?
PHOSPHO1 block: 0.9; IMP-1 inhibitor: 0.0; CR mimetic SO: 106.1; VIM-2 inhibitor: -0.6; PvdQ inh: -15.2

How did C=CCn1c(Cc2c[nH]c3ccccc23)n[nH]c1=S do in these assays?
PHOSPHO1 block: 95.3*; IMP-1 inhibitor: -5.3; CR mimetic SO: 88.8; VIM-2 inhibitor: -4.5; PvdQ inh: -8.0

How did Cc1ncc(CN2CCCC(C(=O)Nc3ccc(-c4cccc(F)c4)cc3)C2)n1C (stereo not drawn) do in these assays?
PHOSPHO1 block: 17.6; IMP-1 inhibitor: 0.1; CR mimetic SO: 111.5; VIM-2 inhibitor: 0.8; PvdQ inh: -4.0

What do the screens show for `O=C(CN1C(=O)/C(=C/c2ccc(F)cc2)SC1=S)NC1C=CS(=O)(=O)C1` (stereo not drawn)?
PHOSPHO1 block: 37.5; IMP-1 inhibitor: 4.8*; CR mimetic SO: 125.7; VIM-2 inhibitor: -0.5; PvdQ inh: 3.1

What do the screens show for `COCCN1CCN(C(=O)c2ccc3nc(Cc4ccc(OC)c(OC)c4)oc3c2)CC1`?
PHOSPHO1 block: 23.3; IMP-1 inhibitor: -2.9; CR mimetic SO: 95.6; VIM-2 inhibitor: -1.1; PvdQ inh: 7.1

What do the screens show for `CC[n+]1c(/C=C(\C)Nc2ccccc2)sc2ccccc21`?
PHOSPHO1 block: -6.6; IMP-1 inhibitor: -2.3; CR mimetic SO: 81.1; VIM-2 inhibitor: 0.8; PvdQ inh: 0.1

How did Cc1ccc2c(c1)[C@@H]1[C@H](CO2)[C@H](c2ccccc2)[C@]2(C)C(=O)N[C@H](C)C(=O)N12 do in these assays?
CR mimetic SO: 121.0; PvdQ inh: -2.6

Bioassay records as filed in PubChem.
